Assay results taken from ChEMBL document CHEMBL1122189, “Preliminary studies of mesoionic 3-(substituted-aryl)-psi-oxatriazoles as potential antihypertensive agents” (1982).

How the values were obtained:
[1] = system: Rattus norvegicus; assay: Hypotensive response (diastolic blood pressure) was determined at 30 minutes for a dose 10 mg/kg administered and 1 mL of corn oil in rat; format: functional, Artery
Method in brief: (§1)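 Male Sprague–Dawley rats (250-350 g), femoral artery cannulated under sodium pentobarbital (35 mg/kg ip), restrained supine. Heparin–saline injected into the cannula before recording. Single oral gavage dose in corn oil. Systolic and diastolic pressure taken 30 min after dosing, given as mean (±SE) percent decrease from base line, base line being pressure of animals given 1 mL corn oil.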

[2] = system: Rattus norvegicus; assay: Hypotensive response (systolic blood pressure) was determined at 30 minutes for a dose of 10 mg/kg administered and 1 mL of corn oil in rat; format: functional, Artery; method in brief: as §1
[3] = system: Rattus norvegicus; assay: Hypotensive response for decrease in blood pressure was determined for a dose 45 mg/kg of in rat; format: functional
Method in brief: (§2)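 Male Sprague–Dawley rats (250-350 g), femoral artery cannulated under sodium pentobarbital (35 mg/kg ip); pressure recorded by transducer after recovery from anesthesia. Oral gavage in under 1 mL corn oil, doses 1-90 mg/kg; vehicle controls got 1 mL corn oil. Recorded continuously for 30 min, then at intervals. Result is mean (±SE) percent decrease in […] from post-anesthesia base line over the first hour.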

[4] = system: Rattus norvegicus; assay: Hypotensive response for decrease in blood pressure was determined for a dose 3 mg/kg of in rat; format: functional; method in brief: as §2
[5] = system: Rattus norvegicus; assay: Hypotensive response for decrease in blood pressure was determined for a dose 0 mg/kg + 1 mL corn oil in rat; format: functional; method in brief: as §2
[6] = system: Rattus norvegicus; assay: Hypotensive response for decrease in blood pressure was determined for a dose 15 mg/kg of in rat; format: functional; method in brief: as §2
[7] = system: Rattus norvegicus; assay: Hypotensive response for decrease in blood pressure was determined for a dose 10 mg/kg of in rat; format: functional; method in brief: as §2
[8] = system: Rattus norvegicus; assay: Hypotensive response for decrease in blood pressure was determined for a dose 25 mg/kg of in rat; format: functional; method in brief: as §2
[9] = system: Rattus norvegicus; assay: Hypotensive response for decrease in blood pressure was determined for a dose 90 mg/kg of in rat; format: functional; method in brief: as §2
[10] = system: Rattus norvegicus; assay: Hypotensive response for decrease in blood pressure was determined for a dose 1 mg/kg of in rat; format: functional; method in brief: as §2

## COc1ccc(-[n+]2noc([O-])n2)cc1
[1]
  Decrease in blood pressure: 20%
[2]
  Decrease in blood pressure: 22.2%

## [O-]c1n[n+](-c2ccc(Cl)cc2)no1
[1]
  Decrease in blood pressure: 47.9%
[2]
  Decrease in blood pressure: 47%

## O=[N+]([O-])c1ccc(-[n+]2noc([O-])n2)cc1
[1]
  Decrease in blood pressure: 23.8%
[2]
  Decrease in blood pressure: 24.8%

## [O-]c1n[n+](-c2ccc(Cl)c(Cl)c2)no1
[1]
  Decrease in blood pressure: 30.9%
[2]
  Decrease in blood pressure: 31.7%

## Cc1ccc(-[n+]2noc([O-])n2)cc1
[3]
  Decrease in blood pressure: 53%
[1]
  Decrease in blood pressure: 27.5%
[4]
  Decrease in blood pressure: 23.5%
[5]
  Decrease in blood pressure: 0%
[2]
  Decrease in blood pressure: 28.5%
[6]
  Decrease in blood pressure: 37.6%
[7]
  Decrease in blood pressure: 28%
[8]
  Decrease in blood pressure: 48.1%
[9]
  Decrease in blood pressure: 75.3%
[10]
  Decrease in blood pressure: 13.9%

## [O-]c1n[n+](-c2c(Cl)cccc2Cl)no1
[1]
  Decrease in blood pressure: 8.3%
[2]
  Decrease in blood pressure: 11.5%

## [O-]c1n[n+](-c2ccccc2)no1
[1]
  Decrease in blood pressure: 52.3%
[2]
  Decrease in blood pressure: 51.7%
